# Laboratory results from ChEMBL document CHEMBL1126854, “A series of penicillin derived C2-symmetric inhibitors of HIV-1 proteinase: synthesis, mode of interaction, and structure-activity relationships” (J Med Chem, 1993).
# Columns and labels:
# [1] = system: Human immunodeficiency virus 1; test: Inhibitory effects on HIV-1 induced syncytium formation in C8166 cells; format: functional, organism-based; details: Human immunodeficiency virus 1, C8166
# How it was run: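 C8166 cells were infected with HIV-1 RF at moi 1×10^-3 and plated at 10^5 cells/well. Compound in Me2SO was serially diluted in RPMI 1640 from 50 to 0.05 μg/mL. Cells were kept 3–4 days at 37 °C, 5% CO2, and checked daily for syncytia. Syncytia were scored against untreated infected controls, and EC50 was calculated as 50% reduction of cytopathic effect.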
# MT4 = test: Inhibition of cytopathic effect of HIV-1 strain RF in MT-4 cell culture; format: functional, cell-based; details: Homo sapiens
# How it was run: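 MT-4 cells at 10^6 cells/mL in RPMI 1640 were infected with HIV-1 RF at moi 2×10^-3 (5×10^4 cells/well). Compound in Me2SO was diluted in 10-fold steps from 100 to 0.01 μg/mL. Cells were kept 7 days at 37 °C, 5% CO2, then given MTT for 60 min. Acidified 2-propanol was added and A540 read. EC50 for 50% inhibition of formazan conversion is the mean of duplicates; toxicity was assayed at the same concentrations.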
# [2] = target: Human immunodeficiency virus type 1 protease (Human immunodeficiency virus 1, UniProt Q72874); test: Inhibitory activity against HIV-1 Protease
# How it was run: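 Buffer: 20 mM MES pH 6.0, 2 M NaCl, 5 mM DTT, 2 mM EDTA. Compounds in 25% Me2SO over a concentration range. Incubated 60 min at 37 °C with shaking, then filtered; released radioactivity counted by scintillation. IC50 from duplicate means, standardized to a reference-compound control.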
Compound,EC50 [1] [nM],EC50 (MT4) [µM],IC50 [2] [nM]
CC1(C)S[C@H]([C@H](NC(=O)Cc2ccccc2)C(=O)NCc2ccccc2)N[C@H]1C(=O)NCCNC(=O)[C@@H]1N[C@@H]([C@H](NC(=O)Cc2ccccc2)C(=O)NCc2ccccc2)SC1(C)C,60,0.29,
CCNC(=O)[C@@H](NC(=O)CCc1ccccc1)[C@@H]1N[C@@H](C(=O)NCCNC(=O)[C@@H]2N[C@@H]([C@H](NC(=O)CCc3ccccc3)C(=O)NCC)SC2(C)C)C(C)(C)S1,60,3.9,2.4
COC(=O)[C@@H](NC(=O)Cc1ccccc1)[C@@H]1N[C@@H](C(=O)NCCNC(=O)[C@@H]2N[C@@H]([C@H](NC(=O)Cc3ccccc3)C(=O)OC)SC2(C)C)C(C)(C)S1,,> 100,
CCNC(=O)[C@@H](NC(=O)CC(C)C)[C@@H]1N[C@@H](C(=O)NCCNC(=O)[C@@H]2N[C@@H]([C@H](NC(=O)CC(C)C)C(=O)NCC)SC2(C)C)C(C)(C)S1,,> 100,8.7
CC1(C)S[C@H]([C@H](NC(=O)Cc2ccccc2)C(N)=O)N[C@H]1C(=O)NCCNC(=O)[C@@H]1N[C@@H]([C@H](NC(=O)Cc2ccccc2)C(N)=O)SC1(C)C,,> 100,
CC1(C)S[C@H]([C@H](NC(=O)Cc2ccccc2)C(=O)NCc2ccccn2)N[C@H]1C(=O)NCCNC(=O)[C@@H]1N[C@@H]([C@H](NC(=O)Cc2ccccc2)C(=O)NCc2ccccn2)SC1(C)C,,80,11
CC1(C)S[C@H]([C@H](NC(=O)Cc2ccccn2)C(=O)NCc2ccc(Cl)cc2)N[C@H]1C(=O)NCCNC(=O)[C@@H]1N[C@@H]([C@H](NC(=O)Cc2ccccn2)C(=O)NCc2ccc(Cl)cc2)SC1(C)C,,1.9,7.5
CCNC(=O)[C@@H](NC(=O)c1ccccc1Cc1ccccc1)[C@@H]1N[C@@H](C(=O)NCCNC(=O)[C@@H]2N[C@@H]([C@H](NC(=O)c3ccccc3Cc3ccccc3)C(=O)NCC)SC2(C)C)C(C)(C)S1,,> 100,72
CC1(C)S[C@H]([C@H](NC(=O)Cc2ccccc2)C(=O)OCc2ccccc2)N[C@H]1C(=O)NCCNC(=O)[C@@H]1N[C@@H]([C@H](NC(=O)Cc2ccccc2)C(=O)OCc2ccccc2)SC1(C)C,,> 100,75
CCNC(=O)[C@@H](NC(=O)/C=C\c1ccccc1)[C@@H]1N[C@@H](C(=O)NCCNC(=O)[C@@H]2N[C@@H]([C@H](NC(=O)/C=C\c3ccccc3)C(=O)NCC)SC2(C)C)C(C)(C)S1,,3.2,2.9
CCNC(=O)[C@@H](NC(=O)c1ccccc1Oc1ccccc1)[C@@H]1N[C@@H](C(=O)NCCNC(=O)[C@@H]2N[C@@H]([C@H](NC(=O)c3ccccc3Oc3ccccc3)C(=O)NCC)SC2(C)C)C(C)(C)S1,,> 100,160
CC(C)(C)OC(=O)CNC(=O)[C@@H](NC(=O)Cc1ccccc1)[C@@H]1N[C@@H](C(=O)NCCNC(=O)[C@@H]2N[C@@H]([C@H](NC(=O)Cc3ccccc3)C(=O)NCC(=O)OC(C)(C)C)SC2(C)C)C(C)(C)S1,,2.7,21
CC1(C)S[C@H](CNC(=O)Cc2ccccc2)N[C@H]1C(=O)NCCNC(=O)[C@@H]1N[C@@H](CNC(=O)Cc2ccccc2)SC1(C)C,,,7800
CCNC(=O)[C@@H](NC(=O)Cc1ccc(O)cc1)[C@@H]1N[C@@H](C(=O)NCCNC(=O)[C@@H]2N[C@@H]([C@H](NC(=O)Cc3ccc(O)cc3)C(=O)NCC)SC2(C)C)C(C)(C)S1,,,> 12000
CC1(C)S[C@H]([C@@H](CO)NC(=O)Cc2ccccc2)N[C@H]1C(=O)NCCNC(=O)[C@@H]1N[C@@H]([C@@H](CO)NC(=O)Cc2ccccc2)SC1(C)C,,> 100,140
CC1(C)S[C@H]([C@H](NC(=O)Cc2ccccc2)C(=O)NCC(=O)O)N[C@H]1C(=O)NCCNC(=O)[C@@H]1N[C@@H]([C@H](NC(=O)Cc2ccccc2)C(=O)NCC(=O)O)SC1(C)C,,> 100,39
CCNC(=O)[C@@H](NC(=O)Cc1cccs1)[C@@H]1N[C@@H](C(=O)NCCNC(=O)[C@@H]2N[C@@H]([C@H](NC(=O)Cc3cccs3)C(=O)NCC)SC2(C)C)C(C)(C)S1,5200,27,15
CC(C)(C)NC(=O)[C@@H]1C[C@@H]2CCCC[C@@H]2CN1C[C@@H](O)[C@H](Cc1ccccc1)NC(=O)[C@H](CC(N)=O)NC(=O)c1ccc2ccccc2n1,0.6,0.004,
CCNC(=O)[C@@H](NC(=O)Cc1ccccc1)[C@@H]1N[C@@H](C(=O)NCCNC(=O)[C@@H]2N[C@@H]([C@H](NC(=O)Cc3ccccc3)C(=O)NCC)SC2(C)C)C(C)(C)S1,,,1300

Compound,EC50 [1] [nM],EC50 (MT4) [µM],IC50 [2] [nM]
CC(C)(C)OC(=O)CNC(=O)[C@@H](NC(=O)c1ccccc1-c1ccccc1)[C@@H]1N[C@@H](C(=O)NCCNC(=O)[C@@H]2N[C@@H]([C@H](NC(=O)c3ccccc3-c3ccccc3)C(=O)NCC(=O)OC(C)(C)C)SC2(C)C)C(C)(C)S1,,1.6,4.1
CN(Cc1ccccc1)C(=O)[C@@H](NC(=O)Cc1ccccc1)[C@@H]1N[C@@H](C(=O)NCCNC(=O)[C@@H]2N[C@@H]([C@H](NC(=O)Cc3ccccc3)C(=O)N(C)Cc3ccccc3)SC2(C)C)C(C)(C)S1,,,820
CCNC(=O)[C@@H](N)[C@@H]1N[C@@H](C(=O)NCCNC(=O)[C@@H]2N[C@@H]([C@H](N)C(=O)NCC)SC2(C)C)C(C)(C)S1,,,120000
CCNC(=O)[C@@H](NC(=O)c1ccccc1)[C@@H]1N[C@@H](C(=O)NCCNC(=O)[C@@H]2N[C@@H]([C@H](NC(=O)c3ccccc3)C(=O)NCC)SC2(C)C)C(C)(C)S1,,,390
CC1(C)S[C@H]([C@@H](COC(=O)c2ccccc2)NC(=O)Cc2ccccc2)N[C@H]1C(=O)NCCNC(=O)[C@@H]1N[C@@H]([C@@H](COC(=O)c2ccccc2)NC(=O)Cc2ccccc2)SC1(C)C,,,70
CN(C)C(=O)[C@@H](NC(=O)Cc1ccccc1)[C@@H]1N[C@@H](C(=O)NCCNC(=O)[C@@H]2N[C@@H]([C@H](NC(=O)Cc3ccccc3)C(=O)N(C)C)SC2(C)C)C(C)(C)S1,1700,4.4,5.2
CC1(C)S[C@H]([C@H](NC(=O)Cc2ccccn2)C(=O)NCc2ccccc2)N[C@H]1C(=O)NCCNC(=O)[C@@H]1N[C@@H]([C@H](NC(=O)Cc2ccccn2)C(=O)NCc2ccccc2)SC1(C)C,,> 10,0.55
CCNC(=O)[C@@H](NC(=O)c1c(-c2ccccc2)noc1C)[C@@H]1N[C@@H](C(=O)NCCNC(=O)[C@@H]2N[C@@H]([C@H](NC(=O)c3c(-c4ccccc4)noc3C)C(=O)NCC)SC2(C)C)C(C)(C)S1,,2.5,5.4
CC1(C)S[C@H]([C@H](NC(=O)Cc2ccccc2)C(=O)N(CCO)CCO)N[C@H]1C(=O)NCCNC(=O)[C@@H]1N[C@@H]([C@H](NC(=O)Cc2ccccc2)C(=O)N(CCO)CCO)SC1(C)C,,,840
CCNC(=O)[C@@H](NC(=O)Cc1ccccc1)[C@@H]1N[C@@H](C(=O)NCCNC(=O)[C@@H]2N[C@@H](CNC(=O)Cc3ccccc3)SC2(C)C)C(C)(C)S1,,> 100,35
CCNC(=O)[C@@H](NC(=O)Cc1ccccc1)[C@@H]1N[C@@H](C(=O)NCCNC(=O)[C@@H]2NCSC2(C)C)C(C)(C)S1,,,8800
CC1(C)S[C@H]([C@H](NC(=O)Cc2ccccc2)C(=O)NCCO)N[C@H]1C(=O)NCCNC(=O)[C@@H]1N[C@@H]([C@H](NC(=O)Cc2ccccc2)C(=O)NCCO)SC1(C)C,,> 100,40
CC1(C)S[C@H]([C@H](NC(=O)c2ccccc2-c2ccccc2)C(=O)NCC(=O)O)N[C@H]1C(=O)NCCNC(=O)[C@@H]1N[C@@H]([C@H](NC(=O)c2ccccc2-c2ccccc2)C(=O)NCC(=O)O)SC1(C)C,,> 100,39
CCNC(=O)[C@@H](NC(=O)c1ccccc1Nc1ccccc1)[C@@H]1N[C@@H](C(=O)NCCNC(=O)[C@@H]2N[C@@H]([C@H](NC(=O)c3ccccc3Nc3ccccc3)C(=O)NCC)SC2(C)C)C(C)(C)S1,,,4800
CCNC(=O)[C@@H](NC(=O)Cc1ccccn1)[C@@H]1N[C@@H](C(=O)NCCNC(=O)[C@@H]2N[C@@H]([C@H](NC(=O)Cc3ccccn3)C(=O)NCC)SC2(C)C)C(C)(C)S1,,> 100,19
CC1(C)S[C@H]([C@H](NC(=O)Cc2ccccc2)C(=O)NCC(F)(F)F)N[C@H]1C(=O)NCCNC(=O)[C@@H]1N[C@@H]([C@H](NC(=O)Cc2ccccc2)C(=O)NCC(F)(F)F)SC1(C)C,220,0.28,4.4
CC1(C)S[C@H]([C@H](NC(=O)c2ccccc2-c2ccccc2)C(=O)NCc2ccccc2)N[C@H]1C(=O)NCCNC(=O)[C@@H]1N[C@@H]([C@H](NC(=O)c2ccccc2-c2ccccc2)C(=O)NCc2ccccc2)SC1(C)C,130,0.11,7.5
CCNC(=O)[C@@H](NC(=O)Cc1ccc2ccccc2c1)[C@@H]1N[C@@H](C(=O)NCCNC(=O)[C@@H]2N[C@@H]([C@H](NC(=O)Cc3ccc4ccccc4c3)C(=O)NCC)SC2(C)C)C(C)(C)S1,,,820
Cc1cn([C@H]2C[C@H](N=[N+]=[N-])[C@@H](CO)O2)c(=O)[nH]c1=O [ZIDOVUDINE],30,0.02,
